Assay results from ChEMBL document CHEMBL1137343, “4-arylazo-3,5-diamino-1H-pyrazole CDK inhibitors: SAR study, crystal structure in complex with CDK2, selectivity, and cellular effects” (J Med Chem, 2006).
The source made the active and inactive calls. The calls are words filed in the database; no cut-off is given here.

Legend:
[1] = target: CDK9/cyclin T1 (Homo sapiens) (UniProt O60563+P50750); experiment: Activity of CDK9/Cyclin T1 at 10 uM; type: protein-complex assay
HT-29 [2] = experiment: Cell cycle arrest in HT29 cells by accumulation at S phase at 50 uM after 12 hrs; type: functional, Homo sapiens
How it was run: (§1)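 Subconfluent, asynchronous HT-29 cells were treated 3, 6 or 12 h, then pulsed with 10 µM BrdU for 30 min at 37 °C. Cells were fixed in ice-cold 70% ethanol, DNA denatured in 2 M HCl and neutralised with borate. Staining used FITC anti-BrdU, then propidium iodide (0.1 mg/mL) with RNase A. Analysis by flow cytometry with 488 nm laser.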

[3] = target: Cyclin-dependent kinase 2/cyclin E (Homo sapiens, UniProt P24941); experiment: Inhibition of CDK2/Cyclin E in presence of 15 uM ATP; type: protein-complex assay
[4] = target: cAMP-dependent protein kinase (PKA) (Homo sapiens) (UniProt P22694+P17612+P22612); experiment: Activity of PKA at 10 uM; type: protein assay
How it was run: (§2)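 Radiometric kinase assay at 10 µM inhibitor, run in duplicate. c-Abl, CHK1, GSK3β, p70S6K, PKA and PKBα were run in 8 mM MOPS pH 7.0 with 0.2 mM EDTA. MAPK1 and SAPK2α were run in 25 mM Tris pH 7.5 with 0.02 mM EGTA. CK2 was run in 20 mM HEPES pH 7.6, 0.15 M NaCl, 0.1 mM EDTA, 2 mM DTT and 0.1% Triton X-100. All had 10 mM Mg-acetate, 10 µM ATP, [γ-33P]ATP and a peptide substrate; 40 min; H3PO4 stop; P30 filter; scintillation counting.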

MCF7 [5] = experiment: Increase in p21 WAF1 expression level in MCF7 cells at 50 uM after 24 hrs; type: functional, cell-based; details: Homo sapiens
How it was run: (§3)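 MCF7 cells were treated 24 h, lysed in Laemmli buffer and run on 10% SDS-PAGE. Proteins were blotted to nitrocellulose; loading checked with Ponceau-S; blocked with 5% milk in PBS-Tween. Specific antibodies applied overnight (pRb phosphosites Ser780, Ser807, Thr821; p53; p21WAF1), then peroxidase secondary at 1:2000 with ECL detection.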

HT-29 [6] = experiment: Inhibition of CEA mRNA synthesis in HT29 cells measured as number of copies per 10^6 cells by RT PCR at 50 uM after 6 hrs; type: functional, Homo sapiens
How it was run: (§4)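 HT-29 cells were treated 3, 6 or 12 h; total RNA extracted with TRI reagent. 3 µg RNA reverse-transcribed with random primers and M-MLV RT at 42 °C for 60 min. CEA transcripts quantified by TaqMan real-time PCR: 50 cycles of 95 °C 15 s and 65 °C 15 s. Absolute copies came from amplicon standards of 30 to 10^6 copies, expressed per 10^6 cells. Samples run in duplicate PCR; values average of four determinations ± SD.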

[7] = target: Casein kinase II (Homo sapiens) (UniProt P67870+P68400+P19784); experiment: Activity of CK2 at 10 uM; type: protein-complex assay; how it was run: as §2
[8] = target: Cyclin-dependent kinase 4/cyclin D1 (Homo sapiens, UniProt P11802); experiment: Inhibition of CDK4/Cyclin D1 in presence of 100 uM ATP; type: protein-complex assay
HT-29 [9] = experiment: Inhibition of CEA mRNA synthesis in HT29 cells measured as number of copies per 10^6 cells by RT PCR at 50 uM after 3 hrs; type: functional, Homo sapiens; how it was run: as §4
K562 = experiment: Viability of K562 cells at 100 uM; type: functional, Homo sapiens
How it was run: (§5)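 Cells grown in DMEM with 10% FCS and 4 mM glutamine at 37 °C, plated in 96-well format, preincubated 12 h, then exposed 72 h. Live cells measured by Calcein AM (1 h) fluorescence at 485/538 nm; % viable cells given at 100 µM compound.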

HT-29 [10] = experiment: Cell cycle arrest in HT29 cells by accumulation at S phase at 50 uM after 6 hrs; type: functional, Homo sapiens; how it was run: as §1
HT-29 [11] = experiment: Inhibition of EpCAM mRNA synthesis in HT29 cells measured as number of copies per 10^6 cells by RT PCR at 50 uM after 3 hrs; type: functional, Homo sapiens
How it was run: (§6)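 HT-29 cells (5 × 10⁶) treated for 3, 6 or 12 h; total RNA extracted with TRI reagent, 3 µg reverse transcribed with random primers and M-MLV RT (42 °C, 60 min). Absolute transcript copies quantified by TaqMan real-time PCR, 50 cycles, against diluted gene-specific amplicon standards (30–1 000 000 copies); duplicate PCR per sample; values are means of four determinations ± SD.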

HT-29 [12] = experiment: Cell cycle arrest in HT29 cells by accumulation at G2/M phase at 50 uM after 6 hrs; type: functional, Homo sapiens; how it was run: as §1
G-361 = experiment: Viability of G361 cells at 100 uM; type: functional, Homo sapiens; how it was run: as §5
HT-29 [13] = experiment: Inhibition of GAPDH mRNA synthesis in HT29 cells measured as number of copies per 10^6 cells by RT PCR at 50 uM after 12 hrs; type: functional, Homo sapiens; how it was run: as §6
[14] = target: Cyclin-dependent kinase 2/cyclin E (Homo sapiens) (UniProt P24864+P24941+O96020); experiment: Activity of CDK2/Cyclin E at 10 uM; type: protein-complex assay
MCF7 [15] = experiment: Increase in p53 expression level in MCF7 cells at 50 uM after 24 hrs; type: functional, cell-based; details: Homo sapiens; how it was run: as §3
MCF7 [16] = experiment: Increase in p53 expression level in MCF7 cells at 100 uM after 24 hrs; type: functional, cell-based; details: Homo sapiens; how it was run: as §3

Sequence of Cyclin-dependent kinase 4/cyclin D1 (P11802 whole entry): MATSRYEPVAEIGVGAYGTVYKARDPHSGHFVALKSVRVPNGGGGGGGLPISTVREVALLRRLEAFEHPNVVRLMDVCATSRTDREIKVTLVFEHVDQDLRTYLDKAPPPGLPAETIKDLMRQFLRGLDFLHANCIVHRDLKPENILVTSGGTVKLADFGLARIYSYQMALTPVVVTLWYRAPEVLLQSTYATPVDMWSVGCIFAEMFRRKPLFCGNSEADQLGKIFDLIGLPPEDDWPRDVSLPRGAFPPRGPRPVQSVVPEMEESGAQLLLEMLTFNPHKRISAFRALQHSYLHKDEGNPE
Sequence of Cyclin-dependent kinase 4/cyclin D1 (P24385 whole entry, further chain): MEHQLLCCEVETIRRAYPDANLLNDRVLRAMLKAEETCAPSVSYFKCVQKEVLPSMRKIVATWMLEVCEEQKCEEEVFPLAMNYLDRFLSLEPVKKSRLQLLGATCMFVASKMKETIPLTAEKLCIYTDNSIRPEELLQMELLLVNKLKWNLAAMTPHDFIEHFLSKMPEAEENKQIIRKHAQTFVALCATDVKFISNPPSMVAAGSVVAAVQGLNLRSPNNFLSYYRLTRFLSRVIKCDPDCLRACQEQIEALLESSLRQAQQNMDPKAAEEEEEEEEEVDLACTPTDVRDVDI

residual activity [1]: 6.9%
IC50 [3]: 3.5 µM
residual activity [4]: 67%
residual activity [7]: 65%
IC50 [8]: 13.5 µM
residual activity [14]: 31%
Structure (SMILES): Nc1n[nH]c(N)c1/N=N/c1ccc(O)cc1
Activity (HT-29 [2]): 66%
Activity (MCF7 [5]): Active
Activity (HT-29 [6]): 22620
Activity (HT-29 [9]): 27900
Activity (K562): 23%
Activity (HT-29 [10]): 54.2%
Activity (HT-29 [11]): 6047138
Activity (HT-29 [12]): 9.9%
Activity (G-361): 8.3%
Activity (HT-29 [13]): 1811960
Activity (MCF7 [15]): Active
Activity (MCF7 [16]): Active
